Laboratory results published in ChEMBL document CHEMBL1932913, “Synthesis and antitumor evaluation of some new 1,3,4-oxadiazole-based heterocycles” (Eur J Med Chem, 2012).
In brackets after ≈: the same amount, converted by molar mass. Activity calls are given as the source filed them. The rule behind the calls is not given here.

Legend:
MCF7 = experiment: Cytotoxicity against human MCF7 cells after 96 hrs by MTT assay; format: functional, cell-based; details: MCF7, 96 h
Method in brief: (§1)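 Cells from ATCC, batch cultured 10 d, seeded at 10 × 10³ cells/well in RPMI-1640 with fetal bovine serum, attached 24 h at 37 °C, 5% CO₂. Serum-free medium, then test samples at final 1000, 500, 200, 100, 50, 20, 10 (DMSO ≤1% v/v); 96 h incubation. Formazan read-out against untreated controls; 5-fluorouracil positive control; IC50 from dose–response curve.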

HepG2 = experiment: Cytotoxicity against human HepG2 cells after 96 hrs by MTT assay; format: functional, cell-based; details: HepG2, 96 h; method in brief: as §1
Vero = experiment: Cytotoxicity against african green monkey Vero cells after 96 hrs by MTT assay; format: cell-based; details: Chlorocebus sabaeus; method in brief: as §1
Nucleic Acid = experiment: Protection against bleomycin-iron complex-induced DNA damage using EDTA after 1 hr by thiobarbituric acid method; format: nucleic-acid assay
Method in brief: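 Bleomycin DNA-damage assay, 1.0 ml final: DNA 0.2 mg/ml, bleomycin 0.05 mg/ml, FeCl₃ 0.025 mM, MgCl₂ 5 mM, KH₂PO₄–KOH pH 7.0 30 mM, sample 0.1 mg/ml in MeOH (ascorbic acid 0.24 mM reference). 37 °C for 1 h; stopped with EDTA; TBA plus HCl, 80 °C 15 min; absorbance read. Three experiments, mean ± S.E.M.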

WI-38 = experiment: Cytotoxicity against human WI38 cells after 96 hrs by MTT assay; format: cell-based; details: WI-38, 96 h; method in brief: as §1

Row | Structure (SMILES) | IC50 (MCF7) [µg/mL] | IC50 (HepG2) [µg/mL] | IC50 (Vero) [µg/mL] | Activity (Nucleic Acid) | IC50 (WI-38) [µg/mL]
1 | N#CCc1nnc(NC(=O)c2ccccc2)o1 | 39.2 (≈ 172 µM) | 21.2 (≈ 92.9 µM) | 30.3 (≈ 133 µM) | Active | 24.4 (≈ 107 µM)
2 | COc1ccc(/C=C(/C#N)c2nnc(NC(=O)c3ccccc3)o2)cc1 | 49.9 (≈ 144 µM) | 69.5 (≈ 201 µM) | 95.6 (≈ 276 µM) | – | 71.2 (≈ 206 µM)
3 | CC(=O)c1sc(Nc2ccccc2)c(-c2nnc(NC(=O)c3ccccc3)o2)c1N | 75.5 (≈ 180 µM) | 70.2 (≈ 167 µM) | 76.4 (≈ 182 µM) | – | 84.6 (≈ 202 µM)
4 | N#C/C(=C1\SC(=O)CN1c1ccccc1)c1nnc(NC(=O)c2ccccc2)o1 | 69.2 (≈ 172 µM) | 51.2 (≈ 127 µM) | 50.3 (≈ 125 µM) | – | 52.4 (≈ 130 µM)
5 | Nc1c(C(=O)c2ccccc2)sc(Nc2ccccc2)c1-c1nnc(NC(=O)c2ccccc2)o1 | 100 (≈ 209 µM) | 90.7 (≈ 188 µM) | 101 (≈ 209 µM) | – | 89.6 (≈ 186 µM)
6 | N#C/C(c1nnc(NC(=O)c2ccccc2)o1)=c1\sc(=O)/c(=C/c2cn(-c3ccccc3)nc2-c2ccccc2)n1-c1ccccc1 | 411 (≈ 648 µM) | 250 (≈ 395 µM) | 257 (≈ 405 µM) | – | 340 (≈ 537 µM)
7 | O=C(Nc1nnc(-c2nc3ccc4ccccc4c3oc2=O)o1)c1ccccc1 | 96.9 (≈ 252 µM) | 111 (≈ 290 µM) | 95.4 (≈ 248 µM) | – | 90.9 (≈ 237 µM)
8 | O=c1[nH]cc(F)c(=O)[nH]1 [FLUOROURACIL] | – | – | – | – | 3.2 (≈ 24.6 µM)
9 | Cc1c(/C=c2/c(=O)s/c(=C(\C#N)c3nnc(NC(=O)c4ccccc4)o3)n2-c2ccccc2)c(=O)n(-c2ccccc2)n1C | 167 (≈ 277 µM) | 146 (≈ 242 µM) | 170 (≈ 282 µM) | – | 175 (≈ 291 µM)
10 | CC1=CS/C(=C(\C#N)c2nnc(NC(=O)c3ccccc3)o2)N1c1ccccc1 | 25.8 (≈ 64.3 µM) | 12.4 (≈ 30.9 µM) | 15.8 (≈ 39.4 µM) | Active | 17.3 (≈ 43.1 µM)
11 | NC1=Nn2c(nnc2NC(=O)c2ccccc2)C1 | 66.8 (≈ 276 µM) | 65.6 (≈ 271 µM) | 69.8 (≈ 288 µM) | – | 65 (≈ 268 µM)
12 | Nc1nn(-c2ccccc2)c(Nc2ccccc2)c1-c1nnc(NC(=O)c2ccccc2)o1 | 99.1 (≈ 227 µM) | 98.7 (≈ 226 µM) | 98.8 (≈ 226 µM) | – | 90.5 (≈ 207 µM)
13 | N#C/C(=C/c1cn(-c2ccccc2)nc1-c1ccccc1)c1nnc(NC(=O)c2ccccc2)o1 | 37.4 (≈ 81.6 µM) | 38.1 (≈ 83.1 µM) | 39.6 (≈ 86.4 µM) | – | 24.1 (≈ 52.6 µM)
14 | CS/C(Nc1ccccc1)=C(\C#N)c1nnc(NC(=O)c2ccccc2)o1 | 107 (≈ 284 µM) | 125 (≈ 332 µM) | 132 (≈ 351 µM) | – | 98.7 (≈ 262 µM)
15 | Nc1n[nH]c(Nc2ccccc2)c1-c1nnc(NC(=O)c2ccccc2)o1 | 38.3 (≈ 106 µM) | 33.7 (≈ 93.3 µM) | 36.3 (≈ 100 µM) | – | 38.4 (≈ 106 µM)
16 | N#C/C(=C(\S)Nc1ccccc1)c1nnc(NC(=O)c2ccccc2)o1 | 77.5 (≈ 213 µM) | 100 (≈ 276 µM) | 82.4 (≈ 227 µM) | – | 84.6 (≈ 233 µM)
17 | O=C(Nc1nnc(-c2nc3c(ccc4ccccc43)oc2=O)o1)c1ccccc1 | 222 (≈ 577 µM) | 190 (≈ 494 µM) | 189 (≈ 492 µM) | – | 181 (≈ 470 µM)
18 | O=C(Nc1nnc(-c2cc3ccccc3oc2=O)o1)c1ccccc1 | 32.6 (≈ 97.8 µM) | 35.6 (≈ 107 µM) | 34.5 (≈ 104 µM) | – | 35.8 (≈ 107 µM)
